pIC50: −log10 of the molar value. Activity calls are given as the source filed them. The calls are words filed in the database; no cut-off is given here.

The test system of test [1] is EOL1. The experiment in a line: Induction of apoptosis in human EOL-1 cells assessed as caspase-3 activation at 10 nM after 72 hrs by immunoblotting analysis. The test is classed as functional, cell-based. In outline: (§1)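 EOL-1 cells (RPMI 1640, 10% FBS, 37 °C, 5% CO2) exposed 72 h; compounds at 10 μM, PKC412 at 10 nM. Harvested, PBS-washed, lysed in hypertonic NP-40 buffer with protease/phosphatase inhibitors; SDS-PAGE, PVDF transfer, rabbit monoclonal cleaved caspase-3 (Asp175) antibody 12 h, secondary 1 h, chemiluminescent detection; β-actin loading control. Representative blots of three independent experiments.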
Background: A western blot detects proteins with antibodies after separation by electrophoresis.

Test [2] concerns MOLM-13. The experiment in a line: Induction of apoptosis in human MOLM13 cells assessed as caspase-3 activation at 10 nM after 72 hrs by immunoblotting analysis. The test is classed as functional, cell-based. In short, it runs like this:
(§2)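 MOLM-13 cells treated 72 h with test compounds at 10 μM or PKC412 at 10 nM. Cells washed in ice-cold PBS, lysed at 10^8 cells/mL in NP-40 hypertonic buffer (pH 7.5) with protease/phosphatase inhibitors, then run on SDS-PAGE and PVDF. Blots probed 12 h with rabbit monoclonal cleaved caspase-3 (Asp175), β-actin as loading control. Representative of three independent experiments.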

Test [3] concerns MOLM-13. Kind of test: Induction of apoptosis in human MOLM13 cells assessed as late apoptotic cells at 2.8 uM after 24 hrs by Annexin-V FITC/7-AAD staining based flow cytometric method (reference value: 1.43%). The format is functional.
For test [4], the system named is MOLM-13. The experiment in a line: Induction of apoptosis in human MOLM13 cells assessed as live cells at 2.8 uM after 24 hrs by Annexin-V FITC/7-AAD staining based flow cytometric method (reference value: 86.8%). The format is functional. (In flow cytometry, cells or beads pass a laser one at a time.)
In test [5] the test system is EOL1. Kind of test: Induction of apoptosis in human EOL-1 cells assessed as necrotic cells at 0.56 uM after 24 hrs by Annexin-V FITC/7-AAD staining based flow cytometric method (reference value: 0.032%). The test is classed as functional.
Test [6] deals with EOL1. The experiment in a line: Induction of apoptosis in human EOL-1 cells assessed as early apoptotic cells at 0.56 uM after 24 hrs by Annexin-V FITC/7-AAD staining based flow cytometric method (reference value: 1.94%). The test is classed as functional.
For test [7], the system named is MOLM-13. Kind of test: Cytotoxicity against human MOLM13 cells after 72 hrs by MTS assay. The format is functional, cell-based. Particulars: MOLM-13, 72 h.
Test [8] concerns MOLM-13. The experiment in a line: Induction of apoptosis in human MOLM13 cells assessed as early apoptotic cells at 0.56 uM after 24 hrs by Annexin-V FITC/7-AAD staining based flow cytometric method (reference value: 11.8%). The test is classed as functional.
In test [9] the test system is EOL1. The experiment in a line: Induction of apoptosis in human EOL-1 cells assessed as necrotic cells at 1.1 uM after 24 hrs by Annexin-V FITC/7-AAD staining based flow cytometric method (reference value: 0.032%). The test is classed as functional.
For test [10], the system named is EOL1. The experiment in a line: Induction of apoptosis in human EOL-1 cells assessed as early apoptotic cells at 2.8 uM after 24 hrs by Annexin-V FITC/7-AAD staining based flow cytometric method (reference value: 1.94%). The format is functional.
The subject of test [11] is MOLM-13. Kind of test: Induction of apoptosis in human MOLM13 cells assessed as necrotic cells at 2.8 uM after 24 hrs by Annexin-V FITC/7-AAD staining based flow cytometric method (reference value: 0%). The format is functional.
Test [12] deals with Transcription factor p65 (Homo sapiens) (UniProt Q04206). Kind of test: Inhibition of NFkappaB p65 in human EOL-1 cells at 10 uM after 72 hrs by immunoblotting method. The format is cell-based. In short, it runs like this: (§3)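 MOLM-13 or EOL-1 cells treated 72 h at 10 μM. Cells washed in ice-cold PBS and lysed in hypertonic NP-40 buffer (10 mM HEPES pH 7.5, 0.5 M NaCl) with protease/phosphatase inhibitors. Protein measured by BCA; SDS-PAGE onto PVDF. Probed 12 h with rabbit monoclonal NF-κB-p65 antibody, goat β-actin as loading control, then chemiluminescence. Blots representative of three independent experiments.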
Chain of Transcription factor p65 (Homo sapiens) (Q04206 whole entry): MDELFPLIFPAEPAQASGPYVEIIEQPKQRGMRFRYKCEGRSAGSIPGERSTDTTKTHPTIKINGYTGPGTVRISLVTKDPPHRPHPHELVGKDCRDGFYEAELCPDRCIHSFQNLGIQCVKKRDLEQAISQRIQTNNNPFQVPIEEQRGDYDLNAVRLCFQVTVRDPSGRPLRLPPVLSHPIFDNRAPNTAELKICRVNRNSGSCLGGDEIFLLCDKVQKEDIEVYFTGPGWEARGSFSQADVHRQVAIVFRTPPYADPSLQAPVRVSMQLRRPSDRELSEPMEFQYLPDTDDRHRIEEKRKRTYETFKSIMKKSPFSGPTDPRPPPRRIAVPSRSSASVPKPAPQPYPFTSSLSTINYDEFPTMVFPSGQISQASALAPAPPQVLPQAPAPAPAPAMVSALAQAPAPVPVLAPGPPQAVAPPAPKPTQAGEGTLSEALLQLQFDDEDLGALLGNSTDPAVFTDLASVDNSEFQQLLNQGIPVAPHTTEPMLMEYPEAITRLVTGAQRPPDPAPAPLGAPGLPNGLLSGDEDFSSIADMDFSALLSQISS

Test [13] relates to EOL1. Kind of test: Induction of apoptosis in human EOL-1 cells assessed as live cells at 0.56 uM after 24 hrs by Annexin-V FITC/7-AAD staining based flow cytometric method (reference value: 97.5%). The format is functional.
Test [14] relates to EOL1. Kind of test: Induction of apoptosis in human EOL-1 cells assessed as early apoptotic cells at 1.1 uM after 24 hrs by Annexin-V FITC/7-AAD staining based flow cytometric method (reference value: 1.94%). The format is functional.
Test [15] relates to MOLM-13. Kind of test: Induction of apoptosis in human MOLM13 cells assessed as late apoptotic cells at 0.56 uM after 24 hrs by Annexin-V FITC/7-AAD staining based flow cytometric method (reference value: 1.43%). The test is classed as functional.
Test [16] deals with EOL1. The experiment in a line: Induction of apoptosis in human EOL-1 cells assessed as necrotic cells at 2.8 uM after 24 hrs by Annexin-V FITC/7-AAD staining based flow cytometric method (reference value: 0.032%). The format is functional.
Test [17] relates to MOLM-13. Kind of test: Induction of apoptosis in human MOLM13 cells assessed as caspase-3 activation at 10 uM after 72 hrs by immunoblotting analysis. The test is classed as functional, cell-based. In short, it runs like this:
as §2

Test [18] concerns MOLM-13. The experiment in a line: Induction of apoptosis in human MOLM13 cells assessed as live cells at 0.56 uM after 24 hrs by Annexin-V FITC/7-AAD staining based flow cytometric method (reference value: 86.8%). The format is functional.
Test [19] has as its system MOLM-13. The experiment in a line: Induction of apoptosis in human MOLM13 cells assessed as early apoptotic cells at 1.1 uM after 24 hrs by Annexin-V FITC/7-AAD staining based flow cytometric method (reference value: 11.8%). The test is classed as functional.
In test [20] the test system is EOL1. Kind of test: Synergistic antileukemic activity against human EOL-1 cells assessed as concentration required for <= 75% cell survival after 72 hrs in presence of midostaurin by CellTiter 96 AQueous One solution cell proliferation assay. The format is functional.
Test [21] concerns EOL1. Kind of test: Induction of apoptosis in human EOL-1 cells assessed as late apoptotic cells at 1.1 uM after 24 hrs by Annexin-V FITC/7-AAD staining based flow cytometric method (reference value: 0.535%). The format is functional.
For test [22], the target named is Transcription factor p65 (Homo sapiens) (UniProt Q04206). The experiment in a line: Inhibition of NFkappaB p65 in human MOLM13 cells at 10 uM after 72 hrs by immunoblotting method. The format is cell-based. In short, it runs like this: as §3
Test [23] has as its system EOL1. The experiment in a line: Induction of apoptosis in human EOL-1 cells assessed as live cells at 2.8 uM after 24 hrs by Annexin-V FITC/7-AAD staining based flow cytometric method (reference value: 97.5%). The format is functional.
Test [24] has as its system EOL1. Kind of test: Induction of apoptosis in human EOL-1 cells assessed as caspase-3 activation at 10 uM after 72 hrs by immunoblotting analysis. The format is functional, cell-based. In short, it runs like this: as §1
Test [25] has as its system MOLM-13. Kind of test: Induction of apoptosis in human MOLM13 cells assessed as live cells at 1.1 uM after 24 hrs by Annexin-V FITC/7-AAD staining based flow cytometric method (reference value: 86.8%). The format is functional.
Test [26] has as its system EOL1. The experiment in a line: Induction of apoptosis in human EOL-1 cells assessed as late apoptotic cells at 2.8 uM after 24 hrs by Annexin-V FITC/7-AAD staining based flow cytometric method (reference value: 0.535%). The test is classed as functional.
Test [27] deals with MOLM-13. Kind of test: Induction of apoptosis in human MOLM13 cells assessed as late apoptotic cells at 1.1 uM after 24 hrs by Annexin-V FITC/7-AAD staining based flow cytometric method (reference value: 1.43%). The test is classed as functional.
In test [28] the test system is EOL1. The experiment in a line: Induction of apoptosis in human EOL-1 cells assessed as late apoptotic cells at 0.56 uM after 24 hrs by Annexin-V FITC/7-AAD staining based flow cytometric method (reference value: 0.535%). The test is classed as functional.
Test [29] has as its system MOLM-13. Kind of test: Induction of apoptosis in human MOLM13 cells assessed as necrotic cells at 1.1 uM after 24 hrs by Annexin-V FITC/7-AAD staining based flow cytometric method (reference value: 0%). The format is functional.
In test [30] the test system is MOLM-13. Kind of test: Synergistic antileukemic activity against human MOLM13 cells assessed as concentration required for <= 75% cell survival after 72 hrs in presence of midostaurin by CellTiter 96 AQueous One solution cell proliferation assay. The test is classed as functional.
The next test relates to HT-29. The experiment in a line: Cytotoxicity against human HT-29 cells after 72 hrs by MTS assay. The format is functional, cell-based. The note with it: HT-29, 72 h. On the technique in general: Tetrazolium assays rely on reduction of a dye to a coloured formazan, in cell work by metabolically active cells.
For test [31], the system named is MOLM-13. Kind of test: Induction of apoptosis in human MOLM13 cells assessed as early apoptotic cells at 2.8 uM after 24 hrs by Annexin-V FITC/7-AAD staining based flow cytometric method (reference value: 11.8%). The format is functional.
Test [32] has as its system MOLM-13. Kind of test: Induction of apoptosis in human MOLM13 cells assessed as necrotic cells at 0.56 uM after 24 hrs by Annexin-V FITC/7-AAD staining based flow cytometric method (reference value: 0%). The test is classed as functional.
The subject of test [33] is EOL1. The experiment in a line: Cytotoxicity against human EOL-1 cells after 72 hrs by MTS assay. The test is classed as functional, cell-based. Particulars: EOL1, 72 h.
Test [34] deals with EOL1. The experiment in a line: Induction of apoptosis in human EOL-1 cells assessed as live cells at 1.1 uM after 24 hrs by Annexin-V FITC/7-AAD staining based flow cytometric method (reference value: 97.5%). The test is classed as functional.

`CO[C@@H]1[C@H](N(C)C(=O)c2ccccc2)C[C@H]2O[C@]1(C)n1c3ccccc3c3c4c(c5c6ccccc6n2c5c31)C(=O)NC4`: the outcome in the test on EOL1 [1] and in the test with MOLM-13 [2] was Active.
For the compound `C=C(C)C(=O)O[C@H]1C[C@@]2(C)OC(=CC2=O)/C(CO)=C\[C@H]2OC(=O)C(=C)[C@H]12` [GOIAZENSOLIDE], the Activity in the test with MOLM-13 [3] is listed as 97.7%; in the test with MOLM-13 [4], 0.135%; with EOL1 [5] it was 0.306%; in the test with EOL1 [6], 1.84%; in the test with MOLM-13 [8] it was 14.7%; in the test with EOL1 [9] it was 2.4%. For the same compound, the Activity with EOL1 [10] is 0%; with MOLM-13 [11] it was 1.96%; in the test with EOL1 [13], 91.7%; in the test on EOL1 [14] it was 0.281%; in the test with MOLM-13 [15], 3.18%; with EOL1 [16], 0.189%. Further, the Activity was found to be 81.8% with MOLM-13 [18]; 0.958% in the test with MOLM-13 [19]; 0.56 µM with EOL1 [20]; 93.3% in the test with EOL1 [21]; 0.01% in the test on EOL1 [23]; 2.54% in the test on MOLM-13 [25]. In addition, the Activity in the test on EOL1 [26] was 99.8%; with MOLM-13 [27] it was 94.6%; in the test on EOL1 [28], 6.18%; in the test with MOLM-13 [29] it was 1.86%; in the test with MOLM-13 [30] it was 0.42 µM; in the test with MOLM-13 [31], 0.203%. Besides, the Activity in the test with MOLM-13 [32] was 0.392%; in the test with EOL1 [34], 3.99%. For the same compound, the pIC50 (in general, −log10 of the IC50, conventionally taken in molar units) was 6.07 in the test on MOLM-13 [7], 6.25 in the test with HT-29 and 5.96 in the test on EOL1 [33]. For the same compound, the inhibition entry in test [12] and in test [22] was “Active” throughout. Also, the result with MOLM-13 [17] and in the test on EOL1 [24] was Active.

The values are drawn from ChEMBL document CHEMBL4138271, “Crystal Structures and Human Leukemia Cell Apoptosis Inducible Activities of Parthenolide Analogues Isolated from Piptocoma rufescens” (J Nat Prod, 2018).
